Source: paper PMC3332339 (European Journal of Clinical Pharmacology, 2012)
Marks after values point to notes of the source that are not given here.

Assays:
[1] = system: thrombin (meizothrombin generated from prothrombin by ecarin); test: Ecarin clotting time; type: in vivo, human
human α-thrombin = test: Diluted thrombin time; type: in vivo; conditions: for dTT (HEMOCLOT) AUEC0–48, gMean / dTT (HEMOCLOT) ERmax, gMean / dTT (HEMOCLOT) Ebase (baseline effect), gMean: n = 23
How it was run: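 Healthy-adult crossover (oral prodrug 220 mg alone or after 3 days of s.c. LMWH 40 mg), plasma sampled over 48 h. Plasma diluted in 0.9% NaCl, mixed with normal pooled human plasma, 2 min at 37°C; clotting started with a fixed amount of purified human α-thrombin and time to clot recorded in seconds. Quantitative range 50–500 ng/mL. AUEC0–48 and ERmax; geometric mean ratios with 90% CI.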

[2] = system: intrinsic pathway of the coagulation cascade; test: Activated partial thromboplastin time; type: in vivo, human; conditions: for aPTT AUEC0–48, gMean / aPTT ERmax, gMean / aPTT Ebase (baseline effect), gMean: n = 23
How it was run: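 Crossover in healthy adults (18–55 y) with 5-day washout: oral thrombin-inhibitor prodrug 220 mg alone, or 24 h after 3 daily s.c. LMWH 40 mg doses. Plasma sampled over 48 h. Equal volumes of plasma and kaolin–cephalin reagent, 3 min at 37°C with stirring, recalcified with 0.025 M CaCl2, then time to fibrin clot on a coagulometer. Geometric mean test/reference ratios with 90% CI.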

Safety and tolerability = type: in vivo, human; conditions: for Tolerability (global assessment): Phase I, healthy subjects
How it was run: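 Open-label single-center crossover in healthy men and women: oral prodrug 220 mg alone, or after 3 daily s.c. LMWH 40 mg doses. Assessed by adverse events, physical examination, blood pressure, pulse, 12-lead ECG, hematology, clinical chemistry, urinalysis, local tolerability and investigator global assessment. Follow-up on days 1–3, with end-of-study examination within 7 days.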

[3] = system: factor Xa inhibition and thrombin inhibition; test: Prothrombinase-induced clotting time; type: in vivo, human; conditions: for PiCT AUEC0–48, ratio of adjusted test/reference gMean (90% CI) / PiCT ERmax, ratio of adjusted test/reference gMean (90% CI): after enoxaparin vs alone
How it was run: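 Healthy-adult crossover: oral prodrug 220 mg alone, or 24 h after 3 daily s.c. LMWH 40 mg doses. Platelet-poor plasma incubated with phospholipid/Russell's viper venom activator, 3 min at 37°C; factor Xa added, recalcified with reagent containing 25 mM CaCl2, clotting time read. Daily 142 ng/mL quality-control standard run at start, middle and end. AUEC0–48 and ERmax versus baseline; geometric mean ratios with 90% CI.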

[4] = pharmacologically equipotent glucuronide; cited from earlier work
[5] = Dabigatran plasma pharmacokinetics; type: in vivo, human; conditions: for AUC(0-inf) / Cmax: both, human, plasma
How it was run: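 Crossover in healthy adults: 220 mg oral prodrug alone, or 24 h after 3 daily s.c. LMWH 40 mg doses, with 5-day washout. Plasma taken to 48 h post-dose. Free drug: plasma buffered with 0.2 M ammonium formate pH 3.5 plus [13C6] internal standard. Total drug: alkaline cleavage with NaOH, 2 h at 37°C, then HCl. Validated HPLC-MS/MS, calibrated 1.00–400 ng/mL. Geometric mean ratios with 90% CI.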

factor Xa/IIa = conditions: cited from earlier work
[6] = dabigatran etexilate 220 mg after enoxaparin, n = 23
[7] = dabigatran etexilate 220 mg alone, n = 23
[8] = dabigatran etexilate 220 mg after enoxaparin
[9] = dabigatran etexilate 220 mg alone
[10] = dabigatran etexilate 220 mg after enoxaparin, n = 21
[11] = dabigatran etexilate dosed 24 h after enoxaparin
[12] = dabigatran etexilate 220 mg after enoxaparin vs alone, adjusted gMean ratio
[13] = enoxaparin pre-treatment before dabigatran etexilate 220 mg

For CCCCCCOC(=O)NC(=N)c1ccc(NCc2nc3cc(C(=O)N(CCC(=O)OCC)c4ccccn4)ccc3n2C)cc1 [Dabigatran etexilate], the “ECT AUEC0–48, ratio of adjusted test/reference gMean (90% CI)” value ([1]; after enoxaparin vs alone) was 99.2 (67.8–145.0) %, the “ECT ERmax, ratio of adjusted test/reference gMean (90% CI)” value ([1]; after enoxaparin vs alone) was 91.0 (80.0–103.5) % and the “ECT Ebase (baseline effect), gMean” value ([1]; dabigatran etexilate 220 mg after enoxaparin, n = 22) was 32.6^d s. For the same molecule, the “ECT AUEC0–48, gMean” value [1, 6] was 7.30 h, the “ECT ERmax, gMean” value [1, 6] was 2.05 and the “ECT AUEC0–48, gMean” value [1, 7] was 7.28 h. For the same molecule, the “ECT ERmax, gMean” value [1, 7] was 2.25, the “ECT Ebase (baseline effect), gMean” value [1, 7] was 33.1 s and the “dTT (HEMOCLOT) AUEC0–48, ratio of adjusted test/reference gMean (90% CI)” value (human α-thrombin; after enoxaparin vs alone) was 88.4 (66.8–116.9) %. For the same molecule, the “dTT (HEMOCLOT) ERmax, ratio of adjusted test/reference gMean (90% CI)” value (human α-thrombin; after enoxaparin vs alone) was 95.0 (87.4–103.2) %, the “dTT (HEMOCLOT) AUEC0–48, gMean” value (human α-thrombin; [8]) was 3.61 h and the “dTT (HEMOCLOT) ERmax, gMean” value (human α-thrombin; [8]) was 1.55. For the same molecule, the “dTT (HEMOCLOT) Ebase (baseline effect), gMean” value (human α-thrombin; [8]) was 31.0 s, the “dTT (HEMOCLOT) AUEC0–48, gMean” value (human α-thrombin; [9]) was 4.01 h and the “dTT (HEMOCLOT) ERmax, gMean” value (human α-thrombin; [9]) was 1.64. The “dTT (HEMOCLOT) Ebase (baseline effect), gMean” value (human α-thrombin; [9]) was 31.7 s, the “aPTT AUEC0–48, ratio of adjusted test/reference gMean (90% CI)” value ([2]; after enoxaparin vs alone) was 114.2 (75.1–173.5) % and the “aPTT ERmax, ratio of adjusted test/reference gMean (90% CI)” value ([2]; after enoxaparin vs alone) was 84.9 (70.3–102.5) %. The “aPTT AUEC0–48, gMean” value [2, 8] was 6.56 h, the “aPTT ERmax, gMean” value [2, 8] was 2.07 and the “aPTT Ebase (baseline effect), gMean” value [2, 8] was 39.3 s. For the same molecule, the “aPTT AUEC0–48, gMean” value [2, 9] was 5.65 h, the “aPTT ERmax, gMean” value [2, 9] was 2.40 and the “aPTT Ebase (baseline effect), gMean” value [2, 9] was 39.1 s. For the same molecule, the “Tolerability (global assessment)” value (Safety and tolerability) was “well tolerated”, the “PiCT AUEC0–48, ratio of adjusted test/reference gMean (90% CI)” value [3] was 163.7 (114.3–234.3) % and the “PiCT ERmax, ratio of adjusted test/reference gMean (90% CI)” value [3] was 115.2 (101.8–130.4) %. For the same molecule, the “PiCT AUEC0–48, ratio of adjusted test/reference gMean (90% CI)” value ([3]; listed as dabigatran etexilate) was 163.7%, the “PiCT ERmax, ratio of adjusted test/reference gMean (90% CI)” value ([3]; listed as dabigatran etexilate) was 115.2% and the “PiCT AUEC0–48, gMean” value [3, 10] was 23.8^c h. The “PiCT ERmax (maximum effect ratio to baseline), gMean” value [3, 10] was 2.92^c, the “PiCT Ebase (baseline effect), gMean” value [3, 10] was 34.7^c s and the “PiCT AUEC0–48, gMean” value [3, 7] was 14.6 h. The “PiCT ERmax (maximum effect ratio to baseline), gMean” value [3, 7] was 2.53, the “PiCT Ebase (baseline effect), gMean” value [3, 7] was 28.4 s and the “Increase of PiCT ERmax compared with dabigatran etexilate alone” value [3, 11] was “approximately 15%”. For the same molecule, the “PiCT time to peak” value ([3]; similar in both treatment regimens (alone and 24 h after enoxaparin)) was 3 h.

With [H]/N=C(/N)c1ccc(NCc2nc3cc(C(=O)N(CCC(=O)O)c4ccccn4)ccc3n2C)cc1 [dabigatran] the “Subjects with adverse events by actual treatment at onset” value (“Subjects with adverse events” for short) (Safety and tolerability; treatment at onset: dabigatran (three subjects of 23)) was 13.0%, the “Subjects with adverse events” value (Safety and tolerability; treatment at onset: enoxaparin + dabigatran (three subjects of 23)) was 13.0% and the “Increase of PiCT AUEC0–48 compared with dabigatran etexilate alone” value [3, 11] was 64%. The “Increase of PiCT ERmax compared with dabigatran etexilate alone” value [3, 11] was roughly 15%, the “Glucuronide share of total dabigatran exposure in plasma” value [4] was “approximately 20%” and the “Ratio of free to total dabigatran gMean AUC0-∞” value ([5]; after enoxaparin) was 0.765. It also gave an AUC(0-inf) ([5]; oral) of 592 ng·h/mL, a Cmax ([5]; oral) of 78.4 ng/mL and an AUC(0-inf) ([5]; po, 220 mg) of 700 ng·h/mL. The Cmax ([5]; po, 220 mg) was 90.7 ng/mL, the “Ratio of free to total dabigatran gMean AUC0-∞” value ([5]; dabigatran alone) was 0.760 and the “AUC0-∞, ratio test/reference” value [5, 12] was 85%. For the same molecule, the “Cmax, ratio test/reference” value [5, 12] was 86%.

For enoxaparin, the “Effect of enoxaparin on ECT” value [1, 13] was “not meaningfully affected”, the “Effect of enoxaparin on dTT” value (human α-thrombin; [13]) was “not meaningfully affected” and the “Tolerability (global assessment)” value (Safety and tolerability) was “well tolerated”. The “Subjects with adverse events” value (Safety and tolerability; treatment at onset: enoxaparin (four subjects of 23)) was 17.4% and the “Mean anti-factor Xa/IIa ratio” value (factor Xa/IIa) was 14.0 ± 3.1.
